Laboratory results reported in ChEMBL document CHEMBL1914304 (J Med Chem, 2011).
pIC50: −log10 of the molar value.

Experiments:
[1] = Inhibition of KvLQT/minK at 10 uM after 5 mins by patch clamp assay
Summary of the method: (§1)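 Fixed-concentration screen across a panel of 12 cloned cardiac ion channels. The compound was tested at 10 µM for 5 min exposure at room temperature by automated parallel patch clamp, in two cells (n ≥ 2) per channel. Values are mean percent inhibition of channel current.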

[2] = target: Sulfonylurea receptor 2, Kir6.2 (Homo sapiens) (UniProt Q14654+O60706); test: Inhibition of Kir6.2/SUR2A at 10 uM after 5 mins by patch clamp assay; summary of the method: as §1
[3] = target: Voltage-dependent T-type calcium channel subunit alpha-1H (Homo sapiens) (UniProt O95180); test: Inhibition of Cav3.2 at 10 uM after 5 mins by patch clamp assay; summary of the method: as §1
[4] = target: T1, Potassium/sodium hyperpolarization-activated cyclic nucleotide-gated channel 2 (Homo sapiens) (UniProt Q9UL51); test: Inhibition of HCN2 at 10 uM after 5 mins by patch clamp assay
T1 sequence (whole entry): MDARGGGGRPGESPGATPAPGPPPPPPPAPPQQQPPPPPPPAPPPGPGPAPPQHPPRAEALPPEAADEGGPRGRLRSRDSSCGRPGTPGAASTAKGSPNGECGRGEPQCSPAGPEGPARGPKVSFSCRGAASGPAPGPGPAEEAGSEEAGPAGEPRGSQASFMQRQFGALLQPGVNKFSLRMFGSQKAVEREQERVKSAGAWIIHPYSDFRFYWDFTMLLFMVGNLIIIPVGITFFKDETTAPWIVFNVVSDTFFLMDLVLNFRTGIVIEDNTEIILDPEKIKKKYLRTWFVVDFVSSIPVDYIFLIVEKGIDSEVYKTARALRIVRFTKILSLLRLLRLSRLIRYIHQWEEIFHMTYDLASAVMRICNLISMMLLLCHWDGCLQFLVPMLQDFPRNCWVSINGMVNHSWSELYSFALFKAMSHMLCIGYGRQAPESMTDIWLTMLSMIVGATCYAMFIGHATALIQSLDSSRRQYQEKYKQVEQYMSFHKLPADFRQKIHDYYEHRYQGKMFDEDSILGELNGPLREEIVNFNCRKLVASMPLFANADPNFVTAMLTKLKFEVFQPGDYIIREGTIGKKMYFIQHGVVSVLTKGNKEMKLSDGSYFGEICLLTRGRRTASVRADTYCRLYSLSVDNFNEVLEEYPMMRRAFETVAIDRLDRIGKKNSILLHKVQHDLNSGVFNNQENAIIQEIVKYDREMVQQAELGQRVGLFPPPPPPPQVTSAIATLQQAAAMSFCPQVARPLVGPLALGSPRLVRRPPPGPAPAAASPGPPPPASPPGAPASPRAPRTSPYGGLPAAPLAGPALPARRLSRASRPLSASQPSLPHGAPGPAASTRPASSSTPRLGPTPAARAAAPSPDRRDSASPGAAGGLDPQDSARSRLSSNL
Summary of the method: (§2)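 Cardiac ion channel panel run by a contract lab on an automated parallel patch-clamp system at room temperature. Each of 12 cardiac channels was tested with 10 µM compound for 5 min exposure, in two cells per channel (n ≥ 2). Values are reported as mean % inhibition.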

[5] = target: T2, Potassium/sodium hyperpolarization-activated cyclic nucleotide-gated channel 4 (Homo sapiens) (UniProt Q9Y3Q4); test: Inhibition of HCN4 at 10 uM after 5 mins by patch clamp assay; summary of the method: as §2
T2 sequence (whole entry): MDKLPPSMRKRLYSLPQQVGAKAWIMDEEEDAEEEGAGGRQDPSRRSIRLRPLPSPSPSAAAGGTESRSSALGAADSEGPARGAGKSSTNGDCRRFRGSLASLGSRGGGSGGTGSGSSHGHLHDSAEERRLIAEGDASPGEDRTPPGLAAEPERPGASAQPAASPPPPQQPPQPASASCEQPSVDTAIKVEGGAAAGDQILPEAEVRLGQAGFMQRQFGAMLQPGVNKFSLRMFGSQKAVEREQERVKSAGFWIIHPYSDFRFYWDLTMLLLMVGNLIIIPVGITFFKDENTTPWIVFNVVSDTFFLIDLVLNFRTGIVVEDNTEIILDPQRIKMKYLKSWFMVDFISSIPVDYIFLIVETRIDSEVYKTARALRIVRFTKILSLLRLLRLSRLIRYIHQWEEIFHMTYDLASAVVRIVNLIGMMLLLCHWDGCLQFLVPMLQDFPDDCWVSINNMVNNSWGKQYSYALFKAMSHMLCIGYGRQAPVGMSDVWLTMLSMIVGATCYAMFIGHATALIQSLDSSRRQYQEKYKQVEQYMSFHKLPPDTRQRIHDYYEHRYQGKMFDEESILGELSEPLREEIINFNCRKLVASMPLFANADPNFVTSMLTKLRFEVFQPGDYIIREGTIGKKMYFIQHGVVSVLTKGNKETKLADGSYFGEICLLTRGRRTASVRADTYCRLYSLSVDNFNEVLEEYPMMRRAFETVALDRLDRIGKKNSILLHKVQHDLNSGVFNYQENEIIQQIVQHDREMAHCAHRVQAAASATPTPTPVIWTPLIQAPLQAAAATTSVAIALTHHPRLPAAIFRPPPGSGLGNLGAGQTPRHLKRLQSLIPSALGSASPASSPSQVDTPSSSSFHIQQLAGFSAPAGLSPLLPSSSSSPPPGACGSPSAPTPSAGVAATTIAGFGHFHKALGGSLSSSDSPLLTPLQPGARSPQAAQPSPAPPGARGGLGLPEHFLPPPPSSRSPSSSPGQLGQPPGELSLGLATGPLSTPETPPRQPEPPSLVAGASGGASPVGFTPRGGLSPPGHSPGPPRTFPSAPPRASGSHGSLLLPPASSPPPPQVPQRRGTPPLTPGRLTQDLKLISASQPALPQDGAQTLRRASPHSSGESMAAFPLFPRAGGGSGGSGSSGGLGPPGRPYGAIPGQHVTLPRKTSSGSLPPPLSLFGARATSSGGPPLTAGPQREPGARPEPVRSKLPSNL

[6] = target: Sulfonylurea receptor 2, Kir6.2 (Homo sapiens, UniProt O60706+Q14654); test: Inhibition of human kir6.2/SUR2A ion channel coexpressed in human HEK293 cells after 5 mins by patch clamp assay; assay type: cell-based
Summary of the method: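 Human KCNJ11 (Kir6.2) and SUR2A were co-expressed in HEK293 cells to give the ATP-sensitive current IKATP. The assay was run at room temperature by automated parallel patch clamp, with dose-response at 0.2, 0.6, 1.6 and 5 µM. Exposure was 5 min per concentration, with each concentration in two cells (n ≥ 2).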

[7] = target: Potassium voltage-gated channel subfamily A member 5 (Homo sapiens) (UniProt P22460); test: Inhibition of Kv1.5 at 10 uM after 5 mins by patch clamp assay; summary of the method: as §2
Chain of Potassium voltage-gated channel subfamily A member 5 (Homo sapiens) (P22460 whole entry): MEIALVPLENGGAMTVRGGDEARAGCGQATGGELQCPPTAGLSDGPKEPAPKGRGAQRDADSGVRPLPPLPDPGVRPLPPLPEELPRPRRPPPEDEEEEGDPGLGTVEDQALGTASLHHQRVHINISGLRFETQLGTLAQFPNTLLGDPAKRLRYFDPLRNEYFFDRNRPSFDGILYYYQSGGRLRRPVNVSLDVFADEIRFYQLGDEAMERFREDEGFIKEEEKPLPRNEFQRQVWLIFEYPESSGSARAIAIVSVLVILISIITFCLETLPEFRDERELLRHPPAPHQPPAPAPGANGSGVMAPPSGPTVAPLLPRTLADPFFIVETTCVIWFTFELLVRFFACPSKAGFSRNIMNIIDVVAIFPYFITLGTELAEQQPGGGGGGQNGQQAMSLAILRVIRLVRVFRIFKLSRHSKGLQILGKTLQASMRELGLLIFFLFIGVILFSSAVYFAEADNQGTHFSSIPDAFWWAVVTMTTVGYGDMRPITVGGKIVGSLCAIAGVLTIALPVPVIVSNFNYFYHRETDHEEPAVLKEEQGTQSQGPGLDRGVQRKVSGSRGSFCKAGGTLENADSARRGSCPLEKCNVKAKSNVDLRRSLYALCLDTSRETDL

Chain of Sulfonylurea receptor 2, Kir6.2 (Q14654 whole entry): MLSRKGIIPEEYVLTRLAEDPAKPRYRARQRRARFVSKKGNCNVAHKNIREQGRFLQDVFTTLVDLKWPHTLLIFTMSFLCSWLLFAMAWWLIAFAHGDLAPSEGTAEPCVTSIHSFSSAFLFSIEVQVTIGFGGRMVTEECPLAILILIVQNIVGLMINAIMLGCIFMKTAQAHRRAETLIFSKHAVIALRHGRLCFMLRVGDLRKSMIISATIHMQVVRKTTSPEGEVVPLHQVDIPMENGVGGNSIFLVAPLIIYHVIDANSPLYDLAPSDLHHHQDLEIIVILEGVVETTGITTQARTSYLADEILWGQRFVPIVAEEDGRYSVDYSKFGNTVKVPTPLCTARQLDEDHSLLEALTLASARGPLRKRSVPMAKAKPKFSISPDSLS
Chain of Sulfonylurea receptor 2, Kir6.2 (O60706 whole entry): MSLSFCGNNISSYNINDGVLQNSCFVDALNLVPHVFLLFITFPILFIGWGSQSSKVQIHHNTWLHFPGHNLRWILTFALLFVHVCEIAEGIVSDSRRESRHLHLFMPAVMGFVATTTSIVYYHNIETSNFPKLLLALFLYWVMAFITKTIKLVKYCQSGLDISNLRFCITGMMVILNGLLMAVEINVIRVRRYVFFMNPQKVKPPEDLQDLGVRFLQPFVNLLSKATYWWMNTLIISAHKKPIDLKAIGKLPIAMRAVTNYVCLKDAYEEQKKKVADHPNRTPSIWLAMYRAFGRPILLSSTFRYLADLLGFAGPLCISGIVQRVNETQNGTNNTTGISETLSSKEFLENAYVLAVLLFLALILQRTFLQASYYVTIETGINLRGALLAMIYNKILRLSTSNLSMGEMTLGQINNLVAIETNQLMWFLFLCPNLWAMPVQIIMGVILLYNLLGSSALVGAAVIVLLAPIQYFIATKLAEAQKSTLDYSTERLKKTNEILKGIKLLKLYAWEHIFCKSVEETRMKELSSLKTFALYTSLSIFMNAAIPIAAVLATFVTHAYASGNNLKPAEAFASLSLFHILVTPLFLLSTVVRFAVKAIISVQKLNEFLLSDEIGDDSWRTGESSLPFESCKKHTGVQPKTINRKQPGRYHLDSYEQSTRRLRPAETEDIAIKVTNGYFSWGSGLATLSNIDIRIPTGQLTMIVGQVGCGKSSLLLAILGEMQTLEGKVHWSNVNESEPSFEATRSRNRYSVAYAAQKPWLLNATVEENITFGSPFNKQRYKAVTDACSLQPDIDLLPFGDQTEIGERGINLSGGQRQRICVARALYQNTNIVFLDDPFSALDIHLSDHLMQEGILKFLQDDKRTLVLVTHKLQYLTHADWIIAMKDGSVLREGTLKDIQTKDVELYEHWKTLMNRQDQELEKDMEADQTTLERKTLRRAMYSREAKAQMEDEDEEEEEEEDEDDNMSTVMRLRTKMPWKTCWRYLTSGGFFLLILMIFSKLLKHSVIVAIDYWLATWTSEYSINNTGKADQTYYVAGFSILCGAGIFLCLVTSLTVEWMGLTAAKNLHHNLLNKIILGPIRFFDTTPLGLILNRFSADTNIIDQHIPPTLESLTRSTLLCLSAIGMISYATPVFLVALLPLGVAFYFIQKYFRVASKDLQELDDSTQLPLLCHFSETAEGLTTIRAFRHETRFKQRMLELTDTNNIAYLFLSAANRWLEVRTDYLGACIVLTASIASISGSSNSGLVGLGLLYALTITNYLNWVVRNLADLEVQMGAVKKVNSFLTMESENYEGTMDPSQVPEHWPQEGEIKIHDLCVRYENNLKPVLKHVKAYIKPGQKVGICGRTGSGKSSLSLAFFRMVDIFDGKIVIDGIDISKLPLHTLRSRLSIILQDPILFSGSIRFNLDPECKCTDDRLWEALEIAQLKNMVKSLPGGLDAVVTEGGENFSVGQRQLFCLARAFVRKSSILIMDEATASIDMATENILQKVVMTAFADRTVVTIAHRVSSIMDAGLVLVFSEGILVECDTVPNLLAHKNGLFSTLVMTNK
Chain of Voltage-dependent T-type calcium channel subunit alpha-1H (Homo sapiens) (O95180 whole entry): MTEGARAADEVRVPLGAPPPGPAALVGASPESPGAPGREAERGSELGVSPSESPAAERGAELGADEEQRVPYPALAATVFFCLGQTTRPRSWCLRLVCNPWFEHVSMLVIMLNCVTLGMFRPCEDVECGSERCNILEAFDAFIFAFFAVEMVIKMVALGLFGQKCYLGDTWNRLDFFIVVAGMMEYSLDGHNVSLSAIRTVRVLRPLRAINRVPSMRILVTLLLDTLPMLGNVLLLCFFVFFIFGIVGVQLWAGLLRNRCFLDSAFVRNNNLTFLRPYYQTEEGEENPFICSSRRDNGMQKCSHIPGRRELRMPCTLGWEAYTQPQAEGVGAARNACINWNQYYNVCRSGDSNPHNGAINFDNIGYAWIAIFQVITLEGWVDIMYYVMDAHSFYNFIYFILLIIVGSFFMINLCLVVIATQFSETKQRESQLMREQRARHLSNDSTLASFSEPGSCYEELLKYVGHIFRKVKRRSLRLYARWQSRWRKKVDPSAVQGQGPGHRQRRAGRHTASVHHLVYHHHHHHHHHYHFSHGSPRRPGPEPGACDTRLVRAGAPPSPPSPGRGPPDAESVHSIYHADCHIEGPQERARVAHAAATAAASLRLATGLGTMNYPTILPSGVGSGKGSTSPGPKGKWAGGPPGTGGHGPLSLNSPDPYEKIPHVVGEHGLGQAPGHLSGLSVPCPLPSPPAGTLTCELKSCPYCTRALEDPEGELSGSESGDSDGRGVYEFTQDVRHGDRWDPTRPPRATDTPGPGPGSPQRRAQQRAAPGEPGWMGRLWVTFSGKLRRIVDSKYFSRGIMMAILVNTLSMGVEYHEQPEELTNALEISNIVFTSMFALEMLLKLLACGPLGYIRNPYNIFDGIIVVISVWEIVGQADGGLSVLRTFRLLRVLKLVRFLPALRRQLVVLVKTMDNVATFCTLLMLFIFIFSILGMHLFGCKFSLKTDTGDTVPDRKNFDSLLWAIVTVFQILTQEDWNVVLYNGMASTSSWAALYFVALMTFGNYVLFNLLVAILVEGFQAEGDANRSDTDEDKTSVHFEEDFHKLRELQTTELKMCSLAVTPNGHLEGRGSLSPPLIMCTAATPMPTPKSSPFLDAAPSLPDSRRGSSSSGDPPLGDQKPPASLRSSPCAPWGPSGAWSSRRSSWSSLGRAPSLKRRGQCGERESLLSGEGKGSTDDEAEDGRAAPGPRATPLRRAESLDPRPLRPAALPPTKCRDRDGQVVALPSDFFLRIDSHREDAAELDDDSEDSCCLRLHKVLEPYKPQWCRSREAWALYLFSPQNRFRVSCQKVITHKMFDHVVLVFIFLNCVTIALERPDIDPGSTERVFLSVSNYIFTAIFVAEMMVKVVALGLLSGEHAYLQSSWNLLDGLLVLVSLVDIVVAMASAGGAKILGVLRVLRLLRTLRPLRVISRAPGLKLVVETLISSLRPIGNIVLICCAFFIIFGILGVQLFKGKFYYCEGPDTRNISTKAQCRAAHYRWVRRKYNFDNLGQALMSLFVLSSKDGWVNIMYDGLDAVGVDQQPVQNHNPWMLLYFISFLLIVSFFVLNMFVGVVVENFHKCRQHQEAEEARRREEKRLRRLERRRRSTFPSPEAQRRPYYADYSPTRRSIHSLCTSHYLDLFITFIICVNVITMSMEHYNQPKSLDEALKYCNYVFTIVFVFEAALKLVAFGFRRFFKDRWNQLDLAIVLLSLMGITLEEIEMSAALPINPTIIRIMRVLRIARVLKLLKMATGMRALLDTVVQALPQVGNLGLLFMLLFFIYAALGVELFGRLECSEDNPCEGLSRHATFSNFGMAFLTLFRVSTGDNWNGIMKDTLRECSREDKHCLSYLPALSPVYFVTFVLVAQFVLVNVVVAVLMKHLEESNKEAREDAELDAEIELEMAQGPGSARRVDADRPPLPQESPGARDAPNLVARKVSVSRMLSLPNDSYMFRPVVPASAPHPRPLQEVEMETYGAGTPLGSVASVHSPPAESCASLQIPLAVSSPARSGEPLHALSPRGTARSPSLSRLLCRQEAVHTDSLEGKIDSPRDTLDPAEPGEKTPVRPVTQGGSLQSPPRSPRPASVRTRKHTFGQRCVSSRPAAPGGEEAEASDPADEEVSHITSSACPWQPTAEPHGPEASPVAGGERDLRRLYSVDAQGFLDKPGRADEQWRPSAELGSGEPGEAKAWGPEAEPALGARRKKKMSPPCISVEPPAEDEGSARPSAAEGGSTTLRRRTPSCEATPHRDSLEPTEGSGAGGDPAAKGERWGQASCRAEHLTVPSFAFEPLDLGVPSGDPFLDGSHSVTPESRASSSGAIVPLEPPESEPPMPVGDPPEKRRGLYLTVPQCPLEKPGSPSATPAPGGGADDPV

For `CCCNCC(O)COc1ccccc1C(=O)CCc1ccccc1` (racemic) [PROPAFENONE], which inhibition [1] is on record?
Its inhibition is 33%.

What about the inhibition [2] of the same molecule?
The inhibition was 89.6%.

What about the inhibition [3] of the same molecule?
Its inhibition is 60.2%.

And the inhibition [4]?
Its inhibition is 47.8%.

And the inhibition [5]?
Its inhibition is 54.6%.

And the pIC50 [6]?
The pIC50 was 5.66.

What about the inhibition [7] of the same molecule?
The inhibition was 65.4%.
